Biological target: T1, OR1A1 (Homo sapiens) (UniProt Q9P1Q5)
T1 sequence (whole entry): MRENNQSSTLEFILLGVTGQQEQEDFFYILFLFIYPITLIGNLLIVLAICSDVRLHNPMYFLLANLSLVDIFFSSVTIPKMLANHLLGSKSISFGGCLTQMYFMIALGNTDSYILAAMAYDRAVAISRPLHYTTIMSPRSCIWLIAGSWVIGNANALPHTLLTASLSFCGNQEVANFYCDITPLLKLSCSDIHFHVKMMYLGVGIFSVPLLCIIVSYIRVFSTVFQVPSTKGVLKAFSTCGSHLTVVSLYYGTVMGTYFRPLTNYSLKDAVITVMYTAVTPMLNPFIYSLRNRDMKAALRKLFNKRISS
Conditions: stereoisomer not certain
Outline: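 Each receptor–molecule pair is labelled responsive or non-responsive (inactive) according to whether the original authors judged the measured signal statistically different from baseline. The data were taken from the main text and supplementary material of published papers and checked for typos and inconsistencies. Assay methods differed by source, with transient luciferase assays in mammalian cell lines being common.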
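Also: active if original authors judged signal statistically different from baseline.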

C=Cc1ccc(O)cc1
odorant receptor agonist call: inactive
